By Ki is commonly meant the equilibrium dissociation constant of an inhibitor or competing ligand from its target. A low value points to higher affinity. What is called EC50 is the concentration at which the effect is half-maximal. Low readings indicate higher potency in that assay, high ones lower potency in that assay.

Assay [1] addresses T1, GABA-A receptor; alpha-2/beta-3/gamma-2 (Homo sapiens) (UniProt P18507+P28472+P47869). The assay is described as follows: Negative allosteric modulation of human alpha2beta3gamma2 GABA receptor expressed in Xenopus laevis oocytes at 1 uM. The class given is cell-based. To be noted: Oocyte. An outline of the steps: (§1)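 Two-electrode voltage clamp on oocytes expressing human α/β/γ2 subtypes, used 2–10 days after injection. […] Baseline was the mean of three GABA-alone pulses. Result is % modulation, mean ± SEM over individual oocytes.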

Assay [2] addresses T2, GABA-A receptor; alpha-5/beta-3/gamma-2 (Homo sapiens) (UniProt P18507+P28472+P31644). Briefly: Negative allosteric modulation of human alpha5beta3gamma2 GABA receptor expressed in Xenopus laevis oocytes at 1 uM. Type of assay: cell-based. The settings on record: Oocyte. In short, it runs like this:
as §1

For assay [3], the target named is T3, GABA-A receptor; alpha-2/beta-3/gamma-2 (Homo sapiens, UniProt P18507+P28472+P47869).
T3 sequence (P18507 whole entry): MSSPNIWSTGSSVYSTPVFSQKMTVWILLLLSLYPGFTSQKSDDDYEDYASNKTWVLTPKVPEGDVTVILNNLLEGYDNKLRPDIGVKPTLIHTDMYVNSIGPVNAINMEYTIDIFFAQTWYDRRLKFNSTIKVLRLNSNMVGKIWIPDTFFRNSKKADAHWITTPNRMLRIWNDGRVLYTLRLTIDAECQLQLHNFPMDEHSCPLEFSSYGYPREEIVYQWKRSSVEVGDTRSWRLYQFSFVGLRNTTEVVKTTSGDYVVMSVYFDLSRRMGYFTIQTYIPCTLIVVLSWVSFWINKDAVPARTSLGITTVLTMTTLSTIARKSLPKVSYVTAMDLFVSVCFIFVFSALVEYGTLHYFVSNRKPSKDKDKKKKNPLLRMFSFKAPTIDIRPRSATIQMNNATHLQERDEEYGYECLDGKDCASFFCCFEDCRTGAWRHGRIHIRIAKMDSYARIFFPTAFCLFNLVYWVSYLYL
T3 sequence (P28472 whole entry): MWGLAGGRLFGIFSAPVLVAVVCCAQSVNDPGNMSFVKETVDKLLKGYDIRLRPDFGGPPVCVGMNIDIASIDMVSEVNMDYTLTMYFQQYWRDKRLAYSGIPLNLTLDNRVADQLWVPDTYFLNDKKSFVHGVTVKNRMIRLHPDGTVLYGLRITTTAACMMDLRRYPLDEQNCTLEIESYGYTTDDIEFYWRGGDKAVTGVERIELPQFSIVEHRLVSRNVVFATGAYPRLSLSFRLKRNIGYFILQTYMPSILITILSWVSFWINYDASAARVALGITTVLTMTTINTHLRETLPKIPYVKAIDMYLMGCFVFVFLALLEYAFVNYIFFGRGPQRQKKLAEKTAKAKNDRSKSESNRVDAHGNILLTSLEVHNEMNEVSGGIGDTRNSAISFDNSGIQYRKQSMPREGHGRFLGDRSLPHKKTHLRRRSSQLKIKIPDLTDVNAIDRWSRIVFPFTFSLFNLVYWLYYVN
T3 sequence (P47869 whole entry): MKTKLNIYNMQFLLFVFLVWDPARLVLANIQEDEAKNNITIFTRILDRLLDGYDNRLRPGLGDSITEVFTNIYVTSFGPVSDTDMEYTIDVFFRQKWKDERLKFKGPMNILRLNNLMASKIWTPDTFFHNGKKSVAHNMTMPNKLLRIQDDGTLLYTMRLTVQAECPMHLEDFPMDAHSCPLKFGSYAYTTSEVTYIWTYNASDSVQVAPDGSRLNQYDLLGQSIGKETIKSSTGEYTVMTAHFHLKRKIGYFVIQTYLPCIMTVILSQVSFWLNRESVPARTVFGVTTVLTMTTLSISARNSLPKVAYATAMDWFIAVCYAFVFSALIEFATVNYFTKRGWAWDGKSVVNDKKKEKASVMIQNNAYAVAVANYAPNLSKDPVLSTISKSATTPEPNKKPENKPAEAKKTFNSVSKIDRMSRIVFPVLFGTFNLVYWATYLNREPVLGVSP
Briefly: Displacement of [3H]flunitrazepam from human alpha2beta3gamma2 GABA receptor in Sf9 membranes after 1 hr by liquid scintillation counting. An outline of the steps:
(§2)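 [3H]Flunitrazepam (3 nM) competition on recombinant Sf9 membranes co-expressing α, β and γ2 subunits. Compound incubated 1 h at 4 °C in 20 mM Tris–citrate, 200 mM NaCl, pH 7.8, with membrane protein.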
Background: Loss of bound radioactivity is the signal in a displacement assay; it reports binding, not function.

Assay [4] concerns the target T1, GABA-A receptor; alpha-2/beta-3/gamma-2 (Homo sapiens). The assay is described as follows: Positive allosteric modulation of human alpha2beta3gamma2 GABA receptor expressed in Xenopus laevis oocytes at 1 uM. Type of assay: cell-based. To be noted: Oocyte. In short, it runs like this: as §1
Assay [5] addresses T2, GABA-A receptor; alpha-5/beta-3/gamma-2 (Homo sapiens). Briefly: Positive allosteric modulation of human alpha5beta3gamma2 GABA receptor expressed in Xenopus laevis oocytes at 1 uM. Type of assay: cell-based. The settings on record: Oocyte. An outline of the steps:
as §1

Assay [6] has as its target T4, GABA-A receptor; alpha-5/beta-3/gamma-2 (Homo sapiens, UniProt P18507+P28472+P31644).
T4 sequence (P18507 whole entry): T3 sequence (P18507 whole entry)
T4 sequence (P28472 whole entry): T3 sequence (P28472 whole entry)
T4 sequence (P31644 whole entry): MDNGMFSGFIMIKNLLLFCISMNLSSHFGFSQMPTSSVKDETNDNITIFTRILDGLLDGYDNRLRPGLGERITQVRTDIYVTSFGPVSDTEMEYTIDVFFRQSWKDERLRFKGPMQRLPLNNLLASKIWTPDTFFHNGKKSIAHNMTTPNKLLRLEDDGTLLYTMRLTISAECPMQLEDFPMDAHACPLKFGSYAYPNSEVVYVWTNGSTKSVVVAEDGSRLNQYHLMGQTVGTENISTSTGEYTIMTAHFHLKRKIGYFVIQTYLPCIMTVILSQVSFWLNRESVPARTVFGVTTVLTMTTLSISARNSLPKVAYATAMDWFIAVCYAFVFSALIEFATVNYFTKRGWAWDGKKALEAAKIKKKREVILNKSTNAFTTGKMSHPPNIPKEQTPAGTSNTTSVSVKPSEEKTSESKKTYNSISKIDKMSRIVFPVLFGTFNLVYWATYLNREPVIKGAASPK
Briefly: Displacement of [3H]flunitrazepam from human alpha5beta3gamma2 GABA receptor in Sf9 membranes after 1 hr by liquid scintillation counting. An outline of the steps:
as §2

For assay [7], the target named is T5, GABA-A receptor; alpha-3/beta-3/gamma-2 (Homo sapiens, UniProt P18507+P28472+P34903).
T5 sequence (P18507 whole entry): T3 sequence (P18507 whole entry)
T5 sequence (P28472 whole entry): T3 sequence (P28472 whole entry)
T5 sequence (P34903 whole entry): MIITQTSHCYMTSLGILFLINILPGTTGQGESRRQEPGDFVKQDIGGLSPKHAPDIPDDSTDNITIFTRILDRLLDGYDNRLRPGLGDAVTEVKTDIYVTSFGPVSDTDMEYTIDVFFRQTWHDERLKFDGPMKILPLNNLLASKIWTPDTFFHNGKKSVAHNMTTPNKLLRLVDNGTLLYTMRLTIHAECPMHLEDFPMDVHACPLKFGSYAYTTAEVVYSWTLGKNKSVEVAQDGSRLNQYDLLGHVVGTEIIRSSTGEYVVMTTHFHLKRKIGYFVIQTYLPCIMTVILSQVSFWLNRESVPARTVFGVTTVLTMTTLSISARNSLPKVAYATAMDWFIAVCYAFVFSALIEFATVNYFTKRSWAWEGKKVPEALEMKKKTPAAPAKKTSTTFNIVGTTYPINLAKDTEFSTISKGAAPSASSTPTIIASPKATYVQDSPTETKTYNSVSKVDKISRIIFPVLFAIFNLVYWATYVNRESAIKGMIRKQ
The assay is described as follows: Binding affinity to human alpha3beta3gamma2 GABA receptor expressed in Xenopus laevis oocytes. Type of assay: cell-based, Oocyte.

For assay [8], the target named is T6, GABA-A receptor; alpha-1/beta-2/gamma-2 (Homo sapiens, UniProt P14867+P18507+P47870).
T6 sequence (P14867 whole entry): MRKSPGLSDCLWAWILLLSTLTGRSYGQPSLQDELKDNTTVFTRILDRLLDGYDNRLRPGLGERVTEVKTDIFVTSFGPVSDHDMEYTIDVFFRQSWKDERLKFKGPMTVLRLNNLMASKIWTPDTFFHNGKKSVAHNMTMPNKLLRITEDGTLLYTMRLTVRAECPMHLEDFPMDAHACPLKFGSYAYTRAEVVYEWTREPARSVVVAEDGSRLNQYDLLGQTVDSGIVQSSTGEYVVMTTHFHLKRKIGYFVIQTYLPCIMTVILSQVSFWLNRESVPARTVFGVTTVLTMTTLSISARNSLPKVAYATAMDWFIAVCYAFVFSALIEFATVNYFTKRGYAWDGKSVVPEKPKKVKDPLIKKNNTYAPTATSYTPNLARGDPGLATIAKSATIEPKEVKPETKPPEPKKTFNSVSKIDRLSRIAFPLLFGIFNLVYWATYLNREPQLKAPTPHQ
T6 sequence (P47870 whole entry): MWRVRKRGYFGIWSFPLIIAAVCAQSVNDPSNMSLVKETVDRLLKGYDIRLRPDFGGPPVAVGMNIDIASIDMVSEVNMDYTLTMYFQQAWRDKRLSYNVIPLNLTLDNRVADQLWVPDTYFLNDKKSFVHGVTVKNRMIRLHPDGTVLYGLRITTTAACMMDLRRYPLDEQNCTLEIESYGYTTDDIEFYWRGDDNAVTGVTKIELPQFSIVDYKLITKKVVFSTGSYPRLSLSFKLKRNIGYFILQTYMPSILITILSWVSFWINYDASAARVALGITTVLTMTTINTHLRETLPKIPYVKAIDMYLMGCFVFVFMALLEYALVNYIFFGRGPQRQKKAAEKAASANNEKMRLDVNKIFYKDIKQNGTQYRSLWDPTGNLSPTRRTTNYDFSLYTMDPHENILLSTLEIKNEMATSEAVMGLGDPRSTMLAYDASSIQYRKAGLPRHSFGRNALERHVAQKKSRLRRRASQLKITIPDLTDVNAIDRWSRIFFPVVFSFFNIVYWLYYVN
T6 sequence (P18507 whole entry): T3 sequence (P18507 whole entry)
Briefly: Binding affinity to human alpha1beta2gamma2 GABA receptor expressed in Xenopus laevis oocytes. The class given is cell-based, Oocyte.

Assay [9] deals with T3, GABA-A receptor; alpha-2/beta-3/gamma-2. Briefly: Binding affinity to human alpha2beta3gamma2 GABA receptor expressed in Xenopus laevis oocytes. Type of assay: cell-based, Oocyte.
The target in assay [10] is GABA-A receptor; alpha-3/beta-3/gamma-2 (Homo sapiens) (UniProt P18507+P28472+P34903). Briefly: Negative allosteric modulation of human alpha3beta3gamma2 GABA receptor expressed in Xenopus laevis oocytes at 1 uM. Type of assay: cell-based. To be noted: Oocyte.
In assay [11] the target is GABA-A receptor; alpha-1/beta-2/gamma-2 (Homo sapiens) (UniProt P14867+P47870+P18507). The assay is described as follows: Negative allosteric modulation of human alpha1beta2gamma2 GABA receptor expressed in Xenopus laevis oocytes at 1 uM. The class given is cell-based. To be noted: Oocyte.
Assay [12] addresses T4, GABA-A receptor; alpha-5/beta-3/gamma-2. The assay is described as follows: Binding affinity to human alpha5beta3gamma2 GABA receptor expressed in Xenopus laevis oocytes. The class given is cell-based, Oocyte.

On to `Nc1c(C(=O)N2CCC2)nnc2c(-c3ncccn3)cccc12`, for which the figures for the Activity in assay [1] and in [2] were 5% and 22%, respectively.

Consider `CCCNC(=O)c1nnc2c(-c3ncccn3)c(F)ccc2c1N`, for which the Activity stood at 3% in assay [2] and 31% in assay [4]. The same compound had a Ki in assay [3] of 0.006 µM.

Take `CC1CN(C(=O)c2nnc3c(-c4ncccn4)cccc3c2N)C1`: the Activity was determined as 35% in assay [2] and 14% in [4].

`Nc1c(C(=O)N2CC(F)(F)C2)nnc2c(-c3ncccn3)c(F)ccc12`: the Activity amounted to 7% in [1] and 13% in assay [5].

Take `Nc1c2c(nc3c(-c4cncnc4)cccc13)CN(C1CCC1)C2=O`: the Ki in assay [6] was determined as 0.012 µM; in [3] it was 0.0015 µM. The Activity came to 2% in assay [2] and 18% in assay [4].

As for `CC1CN(C(=O)c2nnc3c(-c4ncccn4)c(F)ccc3c2N)C1`, the Activity was determined as 0% in assay [5] and 18% in assay [4].

As for `CCCNC(=O)c1nnc2c(-c3cncc(C(=O)N4CCC4)c3)cccc2c1N`, the Activity in [1] came out at 5%; in assay [2] it was 45%; in assay [10], 11%; in [11], 14%. For the same compound, the EC50 in [7] stood at 0.174 µM; in [8] it was 0.389 µM; in assay [9], 0.054 µM; in assay [12], 0.455 µM.

As for `CCc1c(C(=O)OC)ncc2[nH]c3cc(OC)c(OC)cc3c12`, the Activity in assay [1] came out at 61%; in [2], 69%; in assay [10], 58%; in [11], 68%. Besides, the EC50 turned out to be 0.01 µM in assay [7], 0.009 µM in [8], 0.014 µM in [9] and 0.003 µM in assay [12].
